Assay [1] has as its target Platelet glycoprotein 4 (Mus musculus) (UniProt Q08857). Briefly: Modulation of CD36 receptor in mouse RAW 264.7 cells assessed as inhibition of R-FSL-1-induced NO production pretreated for 30 mins followed by R-FSL-1 stimulation measured after 1140 min by fluorescence plate reader assay. Format: cell-based. The settings on record: RAW264.7, filed as modulator, time 1170.0 min. In a few lines: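 RAW 264.7 cells seeded at 1.5 × 10^5 per well in DMEM with pen/strep. After 2 h, medium changed to DMEM with 0.2% BSA containing peptide. Cells stimulated with R-FSL-1 at 300 ng/mL for 19 h. Nitrite in 25 μL supernatant reacted with 0.5 μg 2,3-diaminonaphthalene in 50 mM phosphate pH 7.5, 15 min at room temperature in the dark, stopped with NaOH. Fluorescence read.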

Assay [2] shares this target. Put plainly: Modulation of CD36 receptor in mouse RAW 264.7 cells assessed as inhibition of R-FSL-1-induced NO production at competitive receptor binding assay IC50 concentration pretreated for 30 mins followed by R-FSL-1 stimulation measured after 19 hrs by fluorescence plate reader assay relative to R-FSL-1. The settings on record: RAW264.7, time 1170.0 min. On the set-up: scale not given: the % may be the effect or the level left. Format: cell-based.

The target is the same in assay [3]. Put plainly: Modulation of CD36 receptor in mouse RAW 264.7 cells assessed as inhibition of R-FSL-1-induced TNFalpha production pretreated for 30 mins followed by R-FSL-1 stimulation measured after 4 hrs by ELISA. Type of assay: cell-based. To be noted: RAW264.7, filed as modulator, time 4.5 hrs. In a few lines: (§1)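 RAW 264.7 cells seeded at 1.5 × 10^5 per well and weaned overnight in DMEM with 1% pen/strep. Medium then changed to DMEM with 0.2% BSA. Cells pretreated 30 min with peptide at 10^-7 M, with linear [azaTyr4]-GHRP-6 as reference. Stimulated with R-FSL-1 at 300 ng/mL for 4 h at 37 °C. TNF-α or CCL-2 in supernatant measured by ELISA. Inhibition % = (FSL-1 − treated)/(FSL-1 − basal) × 100.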
In general terms: An ELISA detects its analyte on a solid surface through an enzyme-linked reagent.

The target is the same in assay [4]. Put plainly: Modulation of CD36 receptor in mouse RAW 264.7 cells assessed as inhibition of R-FSL-1-induced TNFalpha production at competitive receptor binding assay IC50 concentration pretreated for 30 mins followed by R-FSL-1 stimulation measured after 19 hrs by ELISA relative to R-FSL-1. Format: cell-based. On the set-up: scale not given: the % may be the effect or the level left. To be noted: RAW264.7, time 19.5 hrs.

Assay [5] shares this target. Briefly: Modulation of CD36 receptor in mouse RAW 264.7 cells assessed as inhibition of R-FSL-1-induced CCL-2 production pretreated for 30 mins followed by R-FSL-1 stimulation measured after 4 hrs by ELISA. Type of assay: cell-based. The settings on record: RAW264.7, filed as modulator, time 4.5 hrs. The essentials: as §1
Assay [6] shares this target. Put plainly: Modulation of CD36 receptor in mouse RAW 264.7 cells assessed as inhibition of R-FSL-1-induced CCl-2 production at competitive receptor binding assay IC50 concentration pretreated for 30 mins followed by R-FSL-1 stimulation measured after 19 hrs by ELISA relative to R-FSL-1. Type of assay: cell-based. The arrangement: scale not given: the % may be the effect or the level left. To be noted: RAW264.7, time 19.5 hrs.

Assay [7] has the same target. Briefly: Modulation of CD36 receptor in mouse BMA3.1A7 cells assessed as inhibition of R-FSL-1-induced IL-1beta production […] measured after 4 hrs by ELISA. Type of assay: cell-based. To be noted: filed as modulator, time 4.5 hrs.
The target is the same in assay [8]. Briefly: Modulation of CD36 receptor in mouse BMA3.1A7 cells assessed as inhibition of R-FSL-1-induced IL-1beta production at competitive receptor binding assay IC50 concentration pretreated for 30 mins followed by R-FSL-1 stimulation measured after 4 hrs by ELISA relative to R-FSL-1. Format: cell-based. On the set-up: scale not given: the % may be the effect or the level left. The settings on record: time 4.5 hrs.

The target in another assay is Platelet glycoprotein 4 (Rattus norvegicus, UniProt Q07969). Briefly: Displacement of [125I]-Tyr-Bpa-Ala-hexarelin from rat CD36 receptor in heart tissue membrane incubated for 60 mins by competitive receptor binding assay. Type of assay: cell membranes. In a few lines: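 Rat heart membranes (50 μg) incubated in the dark with 250,000 cpm [125I]-Tyr-Bpa-Ala-hexarelin in 50 mM Tris-HCl pH 7.4, 2 mM EGTA, 0.05% bacitracin, with competitor at 0.1–10 μM; hexarelin as reference. Nonspecific binding defined with 50 μM peptide. 60 min at 22 °C, then UV photolysis at 365 nm for 15 min at 4 °C. Pellets resolved on 7.5% SDS-PAGE.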
Platelet glycoprotein 4, sequence (Q07969 whole entry): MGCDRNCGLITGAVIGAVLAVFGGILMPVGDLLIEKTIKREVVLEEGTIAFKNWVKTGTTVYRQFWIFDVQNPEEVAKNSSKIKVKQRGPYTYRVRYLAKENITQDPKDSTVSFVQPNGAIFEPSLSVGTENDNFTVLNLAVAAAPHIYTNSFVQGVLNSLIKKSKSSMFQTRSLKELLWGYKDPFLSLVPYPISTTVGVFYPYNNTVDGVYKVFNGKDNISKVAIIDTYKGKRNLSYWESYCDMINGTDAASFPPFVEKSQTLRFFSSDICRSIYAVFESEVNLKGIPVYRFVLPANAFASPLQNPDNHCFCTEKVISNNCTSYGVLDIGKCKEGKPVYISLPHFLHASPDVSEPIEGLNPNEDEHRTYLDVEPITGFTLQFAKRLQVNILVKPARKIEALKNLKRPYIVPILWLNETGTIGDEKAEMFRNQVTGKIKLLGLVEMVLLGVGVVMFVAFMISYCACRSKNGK
(Displacement assays read how much labelled ligand stays bound in the presence of the test substance.)

The pIC50 is the IC50 on a negative log10 scale, so that one unit is a factor of ten.

pIC50: −log10 of the molar value.

Platelet glycoprotein 4 (Mus musculus), sequence (Q08857 whole entry): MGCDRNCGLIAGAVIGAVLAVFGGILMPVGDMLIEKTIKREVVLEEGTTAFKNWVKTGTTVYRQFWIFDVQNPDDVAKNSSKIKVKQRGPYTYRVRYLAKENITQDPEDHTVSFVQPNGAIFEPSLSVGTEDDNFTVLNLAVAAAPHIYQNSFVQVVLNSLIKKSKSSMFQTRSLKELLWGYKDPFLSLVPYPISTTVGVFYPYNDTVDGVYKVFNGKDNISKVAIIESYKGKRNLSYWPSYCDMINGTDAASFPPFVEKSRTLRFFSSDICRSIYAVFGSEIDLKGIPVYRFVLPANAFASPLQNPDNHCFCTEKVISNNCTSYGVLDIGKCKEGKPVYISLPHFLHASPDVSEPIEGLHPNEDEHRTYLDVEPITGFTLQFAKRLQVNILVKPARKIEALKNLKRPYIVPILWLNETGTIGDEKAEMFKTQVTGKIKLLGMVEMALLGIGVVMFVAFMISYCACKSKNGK

Consider `C[C@H](N)C(=O)NN1CC#CCN(CC2CC2)CCCC[C@@H](C(N)=O)NC(=O)[C@@H](Cc2ccccc2)NC(=O)[C@H](Cc2c[nH]c3ccccc23)NC(=O)[C@H](C)NC(=O)[C@@H](Cc2c[nH]c3ccccc23)NC1=O`, for which the Activity in assay [1] was 2.53 µM; in [2] it was 14%; in assay [3], 4620 pmol; in assay [4], 8%; in [5], 984 pmol; in assay [6], 21%. In addition, the Activity in assay [7] is 366 pmol; in [8] it was 13%. At Platelet glycoprotein 4, the pIC50 was 5.51.

On to `C=CCN1CC#CCN(N)C(=O)N[C@H](Cc2c[nH]c3ccccc23)C(=O)N[C@@H](C)C(=O)N[C@@H](Cc2c[nH]c3ccccc23)C(=O)N[C@H](Cc2ccccc2)C(=O)N[C@H](C(N)=O)CCCC1`, for which the Activity was 2.72 µM in [1]; 5% in assay [2]; 4900 pmol in assay [3]; 2% in assay [4]; 1040 pmol in [5]; 6% in assay [6]. Further, the Activity in assay [7] was found to be 388 pmol; in [8], 7%. The compound further gave a pIC50 on Platelet glycoprotein 4 below 4.30.

These data come from ChEMBL document CHEMBL5034008, “Diversity-Oriented A3-Macrocyclization for Studying Influences of Ring-Size and Shape of Cyclic Peptides: CD36 Receptor Modulators” (J Med Chem, 2021).
